The target in the test is T1, Fe(3+)-Zn(2+) purple acid phosphatase (Phaseolus vulgaris, UniProt P80366).
T1 sequence (P80366 whole entry): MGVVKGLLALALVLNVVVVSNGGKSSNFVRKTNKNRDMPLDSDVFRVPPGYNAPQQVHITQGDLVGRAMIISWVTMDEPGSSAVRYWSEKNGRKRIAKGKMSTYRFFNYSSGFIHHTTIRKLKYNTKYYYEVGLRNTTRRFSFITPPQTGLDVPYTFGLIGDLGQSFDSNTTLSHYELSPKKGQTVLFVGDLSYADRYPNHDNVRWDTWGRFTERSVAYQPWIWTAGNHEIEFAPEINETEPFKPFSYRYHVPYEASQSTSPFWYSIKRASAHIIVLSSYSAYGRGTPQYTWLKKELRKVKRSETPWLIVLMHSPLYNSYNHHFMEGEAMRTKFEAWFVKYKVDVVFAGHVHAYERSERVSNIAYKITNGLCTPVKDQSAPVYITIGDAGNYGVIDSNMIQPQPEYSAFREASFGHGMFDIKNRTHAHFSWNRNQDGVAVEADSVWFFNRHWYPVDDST
The test can be described thus: Inhibition of red kidney bean PAP at pH 6.2. In short, it runs like this: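 Each enzyme was run at its own pH optimum: red kidney bean PAP at pH 6.2 and pig PAP at pH 4.9. IC50 values were determined experimentally. Separate inhibition constants were derived for binding to the free enzyme and to the enzyme–substrate complex.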

A word on the Ki: it is the equilibrium dissociation constant of an inhibitor or competing ligand from its target. High values mean weaker binding, low ones tighter binding.

For `CCCCCCCCCCOC(c1cccc2ccccc12)P(=O)(O)O` (racemic) [(+/-)-decyloxy(naphthalen-1-yl)methylphosphonic acid], affinity was put at a Ki of 4 µM. Consider `CCCCCCOC(c1cccc2ccccc12)P(=O)(O)O` (racemic) [(+/-)-hexyloxy(naphthalen-1-yl)methylphosphonic acid], for which the inhibition constant Ki turned out to be 1470 µM. The molecule `CCCCCCCCOC(c1cccc2ccccc12)P(=O)(O)O` (racemic) [(+/-)-naphthalen-1-yl(octyloxy)methylphosphonic acid] returned a Ki of 50 µM.

For the origin of these results see BindingDB's records for doi:10.1016/j.bmcl.2008.10.125 (The University of Queensland, 2008).
